The test system of series [1] is Liver microsomes. Briefly: Intrinsic clearance in rat liver microsomes assessed per gram of protein at 0.5 uM after 30 mins by HPLC-MS/MS analysis. In kind it is ADME, Microsome. Conditions: microsomes, 0.5 h, 0.5 µM. In short, it runs like this:
(§1)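 Compound at 0.5 μM with rat or human liver microsomes (0.5 mg protein/mL), 50 mM phosphate, pH 7.4, 37 °C, started with NADPH. Sampled at 0-30 min, acetonitrile quench, HPLC-MS/MS. CLi from first-order elimination constant, scaled assuming 52.5 mg microsomal protein/g.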
For orientation: Microsomes from liver hold many membrane-bound enzymes, among them those of drug oxidation.

The target in series [2] is T1, Sodium-dependent noradrenaline transporter (Homo sapiens, UniProt P23975). Briefly: Displacement of [N-methyl-3H]nisoxetine from human recombinant NET expressed in LLCPK cells by liquid scintillation counting. In kind it is cell-based. In short, it runs like this: (§2)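 Filtration binding on stably transfected LLCPK cell membranes, 2 h at room temperature. SERT: 0.25 nM [3H]citalopram, about 2.5 μg protein/well, NSB with 10 μM fluoxetine. NET: 1.5 nM [3H]nisoxetine, 4.8 μg/well, NSB with 10 μM desipramine. DAT: 10 nM [3H]WIN-35,428, 9.6 μg/well, NSB with 10 μM GBR-12909. Filter-bound radioactivity counted; 4-parameter fit, pKi by Cheng-Prusoff.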
T1 sequence (P23975 whole entry): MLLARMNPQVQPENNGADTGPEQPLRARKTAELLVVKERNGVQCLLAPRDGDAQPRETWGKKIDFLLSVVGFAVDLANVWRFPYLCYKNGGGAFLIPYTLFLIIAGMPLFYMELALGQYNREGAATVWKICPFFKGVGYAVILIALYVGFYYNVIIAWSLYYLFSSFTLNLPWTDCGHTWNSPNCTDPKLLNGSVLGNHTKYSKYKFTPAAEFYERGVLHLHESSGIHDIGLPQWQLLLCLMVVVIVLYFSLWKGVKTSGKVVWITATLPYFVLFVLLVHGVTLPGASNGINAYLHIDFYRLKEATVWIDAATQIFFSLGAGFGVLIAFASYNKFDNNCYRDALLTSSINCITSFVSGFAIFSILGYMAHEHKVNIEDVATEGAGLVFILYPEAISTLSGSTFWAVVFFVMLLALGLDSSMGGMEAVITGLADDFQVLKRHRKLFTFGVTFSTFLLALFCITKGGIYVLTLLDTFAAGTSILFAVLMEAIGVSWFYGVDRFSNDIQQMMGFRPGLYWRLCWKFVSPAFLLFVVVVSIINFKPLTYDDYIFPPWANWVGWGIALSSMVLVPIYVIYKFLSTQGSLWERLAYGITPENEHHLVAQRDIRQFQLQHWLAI

A further series deals with Cytochrome P450 2C9 (Homo sapiens, UniProt P11712). Briefly: Inhibition of human CYP2C9 by fluorescence assay. In kind it is ADME. Put shortly:
(§3)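 Recombinant human P450 bactosomes (0.1 mg/mL) in 50 mM phosphate, pH 7.4. Test compound at 0.1-10 μM, preincubated 10 min at 37 °C with fluorogenic substrate: ethoxyresorufin 0.5 μM (1A2), FCA 50 μM (2C9), BMC 10 μM (2C19), MMC 10 μM (2D6).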

The target in series [3] is Sodium-dependent serotonin transporter (Rattus norvegicus, UniProt P31652). The experiment in a line: Displacement of [3H]citalopram from rat cortex SERT by filtration binding assay. Put shortly: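 Native brain tissue filtration binding, run as for the recombinant transporters. SERT on rat or mouse cortex (20 and 7 μg protein/well respectively). NET on rat hippocampus (40 μg/well). DAT on rat striatum (20 μg/well).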
Sodium-dependent serotonin transporter (Rattus norvegicus, UniProt P31652), sequence (P31652 whole entry): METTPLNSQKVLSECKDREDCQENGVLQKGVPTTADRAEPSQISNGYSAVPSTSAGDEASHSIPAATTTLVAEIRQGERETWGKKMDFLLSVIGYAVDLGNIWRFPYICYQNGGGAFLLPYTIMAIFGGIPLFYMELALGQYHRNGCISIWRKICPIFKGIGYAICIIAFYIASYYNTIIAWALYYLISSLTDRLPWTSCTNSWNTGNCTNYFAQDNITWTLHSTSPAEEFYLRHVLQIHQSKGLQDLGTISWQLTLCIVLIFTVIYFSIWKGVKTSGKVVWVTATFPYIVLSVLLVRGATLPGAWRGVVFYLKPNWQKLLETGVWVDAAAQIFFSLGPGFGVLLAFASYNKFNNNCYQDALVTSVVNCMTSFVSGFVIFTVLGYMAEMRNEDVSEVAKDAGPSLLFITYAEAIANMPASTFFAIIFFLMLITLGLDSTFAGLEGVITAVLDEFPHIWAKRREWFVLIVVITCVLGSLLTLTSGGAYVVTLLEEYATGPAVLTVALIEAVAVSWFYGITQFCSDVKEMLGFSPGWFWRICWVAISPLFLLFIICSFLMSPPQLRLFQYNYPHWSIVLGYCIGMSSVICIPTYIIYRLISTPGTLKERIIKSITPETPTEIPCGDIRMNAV
Background: Loss of bound radioactivity is the signal in a displacement assay; it reports binding, not function.

The nature of series [4]: Fraction unbound in rat brain. In kind it is ADME, tissue-based. To be noted: brain.
The target in series [5] is T1, Sodium-dependent noradrenaline transporter. Briefly: Displacement of [3H]nisoxetine from human recombinant NET expressed in BacMam virus-transduced cells by scintillation proximity assay. In kind it is cell-based. In short, it runs like this: (§4)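 BacMam-transduced membranes in SPA format. SERT: 1 mg/mL beads, 6 μg/mL membranes, 3 nM [3H]citalopram. NET: 2 mg/mL beads, 40 μg/mL membranes, 10 nM [3H]nisoxetine. Incubated overnight at room temperature; pKi from pIC50 by Cheng-Prusoff.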

The target of series [6] is T2, Sodium-dependent serotonin transporter (Homo sapiens, UniProt P31645). Briefly: Displacement of [3H]citalopram from human recombinant SERT expressed in LLCPK cells by liquid scintillation counting. In kind it is cell-based. Put shortly:
as §2

A short description of series [7]: Bioavailability in rat. Conditions: in vivo. In kind it is ADME, organism-based.
Series [8] deals with Liver microsomes. Briefly: Intrinsic clearance in human liver microsomes assessed per gram of protein at 0.5 uM after 30 mins by HPLC-MS/MS analysis. In kind it is ADME, Microsome. Conditions: microsomes, 0.5 h, 0.5 µM. In short, it runs like this:
as §1

The nature of series [9]: Volume of distribution in rat. In kind it is ADME, organism-based. Conditions: in vivo.
A short description of series [10]: Blood clearance in rat. In kind it is ADME, organism-based.
Series [11] deals with T3, Sodium-dependent dopamine transporter (Homo sapiens, UniProt Q01959). The experiment in a line: Displacement of [N-methyl-3H]WIN-35428 from human recombinant DAT expressed in LLCPK cells by liquid scintillation counting. In kind it is cell-based. Put shortly: as §2
T3 sequence (Q01959 whole entry): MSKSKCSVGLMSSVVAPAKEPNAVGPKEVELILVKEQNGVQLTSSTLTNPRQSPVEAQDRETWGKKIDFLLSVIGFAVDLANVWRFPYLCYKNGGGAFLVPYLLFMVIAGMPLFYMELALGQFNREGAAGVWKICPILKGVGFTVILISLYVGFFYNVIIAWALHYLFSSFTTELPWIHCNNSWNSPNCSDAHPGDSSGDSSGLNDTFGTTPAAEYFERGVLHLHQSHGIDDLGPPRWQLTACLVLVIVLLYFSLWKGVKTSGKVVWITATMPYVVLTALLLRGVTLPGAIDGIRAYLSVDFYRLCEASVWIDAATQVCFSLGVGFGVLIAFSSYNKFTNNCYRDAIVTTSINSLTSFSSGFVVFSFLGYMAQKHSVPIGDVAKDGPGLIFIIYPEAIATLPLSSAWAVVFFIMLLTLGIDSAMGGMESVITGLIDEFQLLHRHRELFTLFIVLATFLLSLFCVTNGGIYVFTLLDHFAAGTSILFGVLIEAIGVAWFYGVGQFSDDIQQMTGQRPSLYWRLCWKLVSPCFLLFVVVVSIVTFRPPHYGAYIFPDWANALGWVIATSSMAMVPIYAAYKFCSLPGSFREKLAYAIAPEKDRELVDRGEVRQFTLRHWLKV
For the next series, the target named is Cytochrome P450 2D6 (Homo sapiens, UniProt P10635). Briefly: Inhibition of human […] by fluorescence assay. In kind it is ADME. Put shortly:
as §3

The nature of series [12]: Ratio of drug level in brain to blood in rat. To be noted: read-out: BBR. In kind it is ADME, tissue-based.
The target in series [13] is T3, Sodium-dependent dopamine transporter. Briefly: Displacement of [3H]WIN-35428 from human recombinant DAT expressed in BacMam virus-transduced cells by scintillation proximity assay. In kind it is cell-based.
For the next series, the target named is Cytochrome P450 3A4 (Homo sapiens, UniProt P08684). The experiment in a line: Inhibition of human CYP3A4 by fluorescence assay.
Cytochrome P450 3A4, sequence (P08684 whole entry): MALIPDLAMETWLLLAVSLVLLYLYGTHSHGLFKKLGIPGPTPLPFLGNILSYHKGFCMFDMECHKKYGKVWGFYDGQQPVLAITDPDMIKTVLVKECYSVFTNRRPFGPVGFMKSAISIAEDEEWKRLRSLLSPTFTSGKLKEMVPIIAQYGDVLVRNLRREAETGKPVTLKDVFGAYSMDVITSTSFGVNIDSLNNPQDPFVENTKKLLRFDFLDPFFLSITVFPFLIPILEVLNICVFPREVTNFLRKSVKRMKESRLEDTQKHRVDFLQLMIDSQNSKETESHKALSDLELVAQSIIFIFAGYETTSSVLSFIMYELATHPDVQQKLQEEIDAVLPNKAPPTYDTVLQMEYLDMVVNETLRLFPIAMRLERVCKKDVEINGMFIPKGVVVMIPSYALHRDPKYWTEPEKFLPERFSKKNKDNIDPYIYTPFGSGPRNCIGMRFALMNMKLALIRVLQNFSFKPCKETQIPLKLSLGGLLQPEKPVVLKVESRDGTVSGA
A further series concerns the target Cytochrome P450 2C19 (Homo sapiens, UniProt P33261). The experiment in a line: Inhibition of human CYP2C19 by fluorescence assay. In kind it is ADME. In short, it runs like this: as §3
Another series has as its target T4, Cytochrome P450 1A2 (Homo sapiens, UniProt P05177).
T4 sequence (P05177 whole entry): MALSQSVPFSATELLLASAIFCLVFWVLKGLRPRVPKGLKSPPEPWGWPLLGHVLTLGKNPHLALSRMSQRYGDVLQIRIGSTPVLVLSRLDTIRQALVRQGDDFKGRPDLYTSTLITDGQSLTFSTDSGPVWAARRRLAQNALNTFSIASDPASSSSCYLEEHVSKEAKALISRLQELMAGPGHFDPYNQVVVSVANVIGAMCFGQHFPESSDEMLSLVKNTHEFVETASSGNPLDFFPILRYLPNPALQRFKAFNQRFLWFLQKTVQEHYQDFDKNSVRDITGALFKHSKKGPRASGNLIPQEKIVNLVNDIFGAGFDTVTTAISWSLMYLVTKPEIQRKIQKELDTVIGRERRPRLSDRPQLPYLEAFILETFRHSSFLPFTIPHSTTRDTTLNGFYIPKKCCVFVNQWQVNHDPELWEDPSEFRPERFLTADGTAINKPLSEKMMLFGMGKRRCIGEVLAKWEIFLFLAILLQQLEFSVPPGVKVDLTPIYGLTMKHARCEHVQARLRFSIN
The experiment in a line: Inhibition of human CYP1A2 by fluorescence assay. In kind it is ADME. Put shortly:
as §3

Series [14] can be described thus: (§5) Half life in rat. In kind it is ADME, organism-based. Conditions: in vivo.
Series [15] concerns the target T2, Sodium-dependent serotonin transporter. The experiment in a line: Displacement of [3H]citalopram from human recombinant SERT expressed in BacMam virus-transduced cells by scintillation proximity assay. In kind it is cell-based. In short, it runs like this:
as §4

In a further series the test system is Mus musculus. Briefly: Potentiation of 5-hydroxytryptophan-induced stereotpic behavior in CD1 mouse at 10 mg/kg, po administered 120 mins before 5HTP challenge measured for 30 mins. In kind it is functional, organism-based. On the set-up: dose 10 mg/kg. In short, it runs like this:
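Naive male CD-1 mice (25-30 g) were dosed orally 120 min before an ip injection of 5-HTP (100 mg/kg). Each mouse was then placed alone in a perspex box and videotaped. For the next 30 min, observers scored aimless hyperlocomotor activity, hind-limb abduction, flat body posture, head twitches/tremor and body tremor.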

The species entered for a further series is Rattus norvegicus. Described as §5. In kind it is ADME, organism-based. Conditions: in vivo.

Active and inactive are the calls of the source. The calls are words filed in the database; no cut-off is given here.

T2 sequence (P31645 whole entry): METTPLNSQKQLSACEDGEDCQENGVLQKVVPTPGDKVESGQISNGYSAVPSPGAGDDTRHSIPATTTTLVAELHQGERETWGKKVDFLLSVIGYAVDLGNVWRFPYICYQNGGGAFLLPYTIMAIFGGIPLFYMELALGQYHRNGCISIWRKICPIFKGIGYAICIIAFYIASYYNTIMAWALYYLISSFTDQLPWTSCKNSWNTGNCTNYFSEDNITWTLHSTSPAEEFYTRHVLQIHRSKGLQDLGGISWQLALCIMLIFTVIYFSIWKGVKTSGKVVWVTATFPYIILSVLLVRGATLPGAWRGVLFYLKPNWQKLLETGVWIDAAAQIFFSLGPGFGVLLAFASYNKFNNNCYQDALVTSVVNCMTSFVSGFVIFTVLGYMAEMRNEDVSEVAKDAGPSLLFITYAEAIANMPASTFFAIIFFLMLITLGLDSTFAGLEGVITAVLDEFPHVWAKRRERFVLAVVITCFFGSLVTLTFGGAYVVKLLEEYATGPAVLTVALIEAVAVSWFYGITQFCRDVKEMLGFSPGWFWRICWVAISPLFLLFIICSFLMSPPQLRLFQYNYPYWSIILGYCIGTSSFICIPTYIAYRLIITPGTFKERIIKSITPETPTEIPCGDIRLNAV
Cytochrome P450 2C9, sequence (P11712 whole entry): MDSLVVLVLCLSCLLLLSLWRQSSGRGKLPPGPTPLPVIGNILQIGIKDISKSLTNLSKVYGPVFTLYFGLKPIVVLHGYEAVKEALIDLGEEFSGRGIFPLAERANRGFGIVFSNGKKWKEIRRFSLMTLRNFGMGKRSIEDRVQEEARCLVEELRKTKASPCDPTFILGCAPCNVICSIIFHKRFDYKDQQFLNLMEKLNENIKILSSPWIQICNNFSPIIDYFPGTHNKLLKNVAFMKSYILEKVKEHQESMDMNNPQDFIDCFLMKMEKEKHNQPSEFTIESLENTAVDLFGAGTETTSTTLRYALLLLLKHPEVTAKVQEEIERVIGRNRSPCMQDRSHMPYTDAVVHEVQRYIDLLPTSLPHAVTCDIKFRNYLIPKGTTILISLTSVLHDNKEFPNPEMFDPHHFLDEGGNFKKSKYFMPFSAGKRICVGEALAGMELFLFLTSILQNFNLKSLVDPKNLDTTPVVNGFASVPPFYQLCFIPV
Cytochrome P450 2D6, sequence (P10635 whole entry): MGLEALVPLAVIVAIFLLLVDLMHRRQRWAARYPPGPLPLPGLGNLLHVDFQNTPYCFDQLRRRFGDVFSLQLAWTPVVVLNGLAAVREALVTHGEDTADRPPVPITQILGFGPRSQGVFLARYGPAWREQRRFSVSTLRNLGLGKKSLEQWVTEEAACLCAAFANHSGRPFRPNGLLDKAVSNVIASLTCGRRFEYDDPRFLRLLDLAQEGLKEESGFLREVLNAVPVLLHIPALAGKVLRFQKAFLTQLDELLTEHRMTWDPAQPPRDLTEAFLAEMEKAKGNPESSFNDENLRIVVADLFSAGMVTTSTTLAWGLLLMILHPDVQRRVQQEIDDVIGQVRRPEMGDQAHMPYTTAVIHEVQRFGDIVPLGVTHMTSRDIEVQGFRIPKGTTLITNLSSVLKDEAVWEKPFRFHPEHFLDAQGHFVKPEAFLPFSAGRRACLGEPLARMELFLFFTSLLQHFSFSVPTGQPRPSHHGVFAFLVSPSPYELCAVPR
Cytochrome P450 2C19, sequence (P33261 whole entry): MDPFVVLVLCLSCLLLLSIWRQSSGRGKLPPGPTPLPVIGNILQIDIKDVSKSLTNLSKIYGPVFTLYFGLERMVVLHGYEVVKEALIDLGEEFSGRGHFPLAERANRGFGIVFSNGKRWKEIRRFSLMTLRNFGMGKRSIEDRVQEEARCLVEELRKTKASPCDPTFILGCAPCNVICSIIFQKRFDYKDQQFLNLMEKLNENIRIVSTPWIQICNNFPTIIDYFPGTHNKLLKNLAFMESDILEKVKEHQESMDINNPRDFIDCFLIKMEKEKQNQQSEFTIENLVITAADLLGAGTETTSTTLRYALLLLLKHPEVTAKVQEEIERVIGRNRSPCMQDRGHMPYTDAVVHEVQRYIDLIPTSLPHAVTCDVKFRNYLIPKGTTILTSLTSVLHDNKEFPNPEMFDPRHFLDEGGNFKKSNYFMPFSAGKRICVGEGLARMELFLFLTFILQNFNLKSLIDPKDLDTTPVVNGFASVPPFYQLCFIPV

As a reminder, the Ki is the dissociation constant of the complex between target and ligand, obtained from inhibition or displacement. For orientation: IC50 means the point on the concentration scale where inhibition reaches its midpoint. Low values mean greater potency, high ones weaker potency. The term fraction unbound denotes free concentration divided by total concentration. As usually defined, the bioavailability is dose-corrected exposure relative to a reference, in per cent. The low end stands for little systemic uptake, the high end for much systemic uptake. The term Vd denotes a proportionality between amount in the body and measured concentration, not a real space. A lower Vd goes with confinement near the circulation. For orientation: clearance means the rate of elimination divided by the concentration. Lower therefore signals a low capacity for elimination. By half-life is commonly meant how long it takes for the measured level to halve. The low end stands for fast loss, the high end for slow loss. On to `COC[C@H]1[C@@H]2CNC[C@@]21c1ccc(Cl)c(Cl)c1` (relative stereo), for which the results for the CL in the series with Liver microsomes [1] and in the series with Liver microsomes [8] were 3.8 mL/min/g and less than 0.5 mL/min/g, respectively. The Ki in [2] was 4.57 nM; in series [3], 1.78 nM; in [5] it was 1.74 nM; in [6], 0.741 nM; in series [11], 85.1 nM; in series [13] it was 56.2 nM. Besides, in series [15], the Ki was 0.759 nM. Further, the IC50 on Cytochrome P450 2C9, against Cytochrome P450 2D6, against Cytochrome P450 3A4, against Cytochrome P450 2C19 and against Cytochrome P450 1A2 was more than 6000 nM in each case. In series [4], this compound came in with a fraction unbound of 0.027. Also, the bioavailability in series [7] came to 94%. In series [9], this compound yielded a Vd of 2.9 L/kg. In [10], this compound registered a clearance of 16 mL/min/kg. In addition, the Kp in series [12] was determined as 4. The compound also gave a half-life in series [14] of 2.4 h.

Consider `CN(C)CCCC1(c2ccc(F)cc2)OCc2cc(C#N)ccc21` (configuration not stated), for which the result in the series with Mus musculus was Active.

For `FC(F)(F)COC[C@H]1[C@@H]2CNC[C@@]21c1ccc(Cl)c(Cl)c1` (stereo in doubt), in series [4], the fraction unbound was found to be 0.006. Besides, the figures for the Ki in series [5], in [13] and in [15] were 3.98 nM, 50.1 nM and 1.26 nM, respectively. Besides, the Kp in series [12] was 18. In the series listed under Rattus norvegicus, this compound came in with a t1/2 of 1.4 h.

For the origin of these results see ChEMBL document CHEMBL1157620, “1-(Aryl)-6-[alkoxyalkyl]-3-azabicyclo[3.1.0]hexanes and 6-(aryl)-6-[alkoxyalkyl]-3-azabicyclo[3.1.0]hexanes: a new series of potent and selective triple reuptake inhibitors” (J Med Chem, 2010).
